Results filed as inconclusive are left out.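 The calls were made as follows, unless noted: active = viability increase at or above a cutoff of the median across tested compounds plus 3 SD (cut at about 8.5% in these data, passing the limit was not always enough); inconclusive = some gains above the cutoff, reason not given; inactive = the rest.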
What was measured:
[1] = OD615 S. cerevisiae growth inhibition, permissive medium, pilot counter-assay, permissive growth control for S. cerevisiae lifespan shortening project (AID 705;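 active = growth inhibition above 25% in both replicates, a cutoff set 3 SD above the mean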); settings: OD615, 24 h, at 10 µM, stronger effect = higher value
Outline: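 System: Engineered DeaD yeast | Buffer or medium: SC raffinose/galactose permissive medium | Incubation: Cells pre-grown 4 h, then 24 h compound exposure, 30 °C humidified | Measured by: Absorbance (optical density) at 615 nm | Read-out: Reduction in yeast growth (OD615)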

[2] = Restrictive medium S. cerevisiae growth inhibition, OD615, pilot screen of yeast lifespan reduction project, restrictive growth control (AID 706;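 active = growth inhibition above a set limit, 3 SD over mean compound inhibition, in both replicates, cut at about 43% in these data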;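 also: modified DeaD lifespan yeast strain shifted to restrictive glucose medium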); settings: OD615, 48 h, at 10 µM, stronger effect = higher value
Outline: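 Material: modified S. cerevisiae; Medium: glucose-based CSMM-D restrictive medium; Compound dosing: one concentration, 10 µM final, 0.25% DMSO; Incubation: 48 h compound exposure at 30 °C; Measured by: OD615.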

[3] = viability gain of MRP-1-high H69AR cells under doxorubicin, pilot screen, MRP-1 activator project, CellTiter-Glo, duplicate (AID 807); settings: H69AR viability with doxorubicin, CellTiter-Glo luminescence; at 10 µM; stronger effect = higher value;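 also: compound pretreatment 18-22 h then 72 h combined with doxorubicin; 0% = doxorubicin alone and 100% = vehicle without doxorubicin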
[4] = growth suppression of beta-catenin knockout HCT116, pilot screen, human colon tumor cells (AID 823;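 active = cell viability at or below a set limit in both duplicate runs, the limit being the all-compound median minus 4 SD, cut at about 23% in these data, passing the limit was not always enough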;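 also: 0% = wells killed by 20 µM Hyamine and 100% = untreated DMSO cell wells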); settings: CellTiter-Glo, 60 h, at 10 µM, stronger effect = lower value
[5] = growth suppression of PTEN-deleted HCT116, pilot screen, cell-based, HCT116 clonal line, CellTiter-Glo (AID 824;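 active = viability at or below 27.92% in each of two runs, the all-compound median minus 4 SD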;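 also: 0% = 20 µM Hyamine control and 100% = vehicle cell control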); settings: 60 h, at 10 µM, stronger effect = lower value
[6] = inhibitors of the yeast RAM network, pilot screen, dse1pr::URA3 reporter, 5-FOA selection (AID 869;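 active = inhibition over a set limit, the all-compound mean plus 3 SD, in both replicate runs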;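 also: 0% = DMSO wells with no growth and 100% = 10 µM 1-NA-PP1 with full growth; RAM network block rescues cells from 5-FOA so hits raise OD615 growth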); settings: S. cerevisiae dse1pr::URA3 5-FOA growth, OD615, 2 d; at 10 µM; stronger effect = higher value; strain carries analog-sensitive mutant Cbk1 kinase
[7] = RAM signaling pathway blockade in yeast – S. cerevisiae, Pdr1DBD-CYC8 efflux-inhibited sensitized strain, primary screen (AID 1298;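 active = RAM network inhibition above 8.4% in each of two replicates, 3 SD over the compound average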;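 also: 0% = DMSO untreated cells without growth and 100% = 10 µM 1-NA-PP1 full growth; higher means more yeast growth rescued from 5-FOA killing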); settings: S. cerevisiae cbk1-as DSE1-URA3 strain, 5-FOA growth OD615, 2 d; at 50 µM; stronger effect = higher value

CC(=O)C1C(c2ccc(O)cc2)NC(=O)NC1(O)C(F)(F)F (stereo not given)
inactive: growth inhibition [1] -15.9% | growth inhibition [2] -25.1% | viability increase [3] -1.41% | viability [4] 102% | viability [5] 98.7% | inhibition [6] 2.78% | RAM network inhibition [7] 4.56%

COc1cccc(NC(=O)Nc2nnc(N3CCCCC3C)s2)c1 (stereo not given)
inactive: growth inhibition [1] -2.52% | growth inhibition [2] -11.5% | viability increase [3] -4.53% | viability [4] 88.8% | viability [5] 97.8% | inhibition [6] 1.83% | RAM network inhibition [7] 4.22%

COc1ccc(S(=O)(=O)N(CC(=O)Nc2ccc3c(c2)OCO3)c2ccccc2OC)cc1
inactive: growth inhibition [1] -20.4% | growth inhibition [2] -13.9% | viability increase [3] -5.32% | viability [4] 69% | viability [5] 79.8% | inhibition [6] 2.13% | RAM network inhibition [7] 6.05%

Cn1c(=O)c2c(nc(NCc3ccccc3)n2C)n(C)c1=O
inactive: growth inhibition [1] -4.99% | growth inhibition [2] -2.69% | viability increase [3] -1.73% | viability [4] 99.6% | viability [5] 95.4% | inhibition [6] 0.45% | RAM network inhibition [7] 1.42%

O=C(CCc1ccccc1)N1CCN(CCO)CC1
inactive: growth inhibition [1] -4.45% | growth inhibition [2] 9.8% | viability increase [3] 0.6% | viability [4] 101% | viability [5] 110% | inhibition [6] 0.715% | RAM network inhibition [7] 3.71%

COC(=O)c1ccc(NS(=O)(=O)c2ccc3c(c2)oc(=O)n3C)cc1
inactive: growth inhibition [1] -4.12% | growth inhibition [2] -3.33% | viability increase [3] 1.49% | viability [4] 103% | viability [5] 96.4% | inhibition [6] 0.69% | RAM network inhibition [7] 7.21%

CCCCCn1c(CNC(=O)c2cccs2)nc2ccccc21
inactive: growth inhibition [1] -5.02% | growth inhibition [2] 3.4% | viability increase [3] -2.58% | viability [4] 90.8% | viability [5] 94% | inhibition [6] 0.42% | RAM network inhibition [7] 3.16%

CCOC(=O)c1ccc(NC(=O)C23CCC(C)(C(=O)O2)C3(C)C)cc1 (stereo not given)
inactive: growth inhibition [1] 1.15% | growth inhibition [2] 4.45% | viability increase [3] 1.07% | viability [4] 93.5% | viability [5] 101% | inhibition [6] -0.095% | RAM network inhibition [7] 5.33%

CCCNc1nc2c(c(=O)[nH]c(=O)n2C)n1Cc1ccc(F)cc1
inactive: growth inhibition [1] -1.32% | growth inhibition [2] -1.12% | viability increase [3] -2% | viability [4] 104% | viability [5] 92.9% | inhibition [6] 0.945% | RAM network inhibition [7] 0.57%

CCOc1ccccc1Nc1ncnc2c1cnn2-c1ccccc1
inactive: growth inhibition [1] -6.82% | growth inhibition [2] -5.11% | viability increase [3] 3.06% | viability [4] 93.6% | viability [5] 91.1% | inhibition [6] 2.2% | RAM network inhibition [7] 5.59%

Cc1cc(-c2ccco2)n(CC(=O)NCCCc2ccccc2)n1
inactive: growth inhibition [1] -13.3% | growth inhibition [2] -2.17% | viability increase [3] -1.48% | viability [4] 100% | viability [5] 97% | inhibition [6] 0.905% | RAM network inhibition [7] -0.37%

CC(=O)Nc1ccc(-c2cc(NC(C)=O)n(-c3ccccc3)n2)cc1
inactive: growth inhibition [1] 2.46% | growth inhibition [2] -0.26% | viability increase [3] -1.76% | viability [4] 104% | viability [5] 91.7% | inhibition [6] 0.97% | RAM network inhibition [7] 3.1%

O=C1NCCCC1C(=O)N1CCN(C(=O)c2ccco2)CC1 (stereo not given)
inactive: growth inhibition [1] -3.22% | growth inhibition [2] -1.05% | viability increase [3] -0.63% | viability [4] 106% | viability [5] 98.6% | inhibition [6] -0.03% | RAM network inhibition [7] 0.31%

CS(=O)(=O)Nc1ccccc1Oc1ccccc1
inactive: growth inhibition [1] -4.92% | growth inhibition [2] 2.56% | viability increase [3] -0.66% | viability [4] 97.5% | viability [5] 92.8% | inhibition [6] -0.23% | RAM network inhibition [7] -0.46%

Cc1ccc(C2CC(c3ccc(F)cc3)Nc3nc(N)nn32)cc1 (stereo not given)
inactive: growth inhibition [1] -3.28% | growth inhibition [2] 5.93% | viability increase [3] -3.44% | viability [4] 99.8% | viability [5] 86.7% | inhibition [6] 0.25% | RAM network inhibition [7] 2.86%

COc1ccc(-n2nc3c(c2NC(=O)c2ccc(Br)cc2)CS(=O)C3)cc1 (stereo not given)
inactive: growth inhibition [1] -4.15% | growth inhibition [2] 4.82% | viability increase [3] -2.41% | viability [4] 85.3% | viability [5] 91.5% | inhibition [6] 0.805% | RAM network inhibition [7] 2.87%

Cc1nc2ccccc2c2oc(C(=O)NCCCN3CCC(C)CC3)cc12
inactive: growth inhibition [1] 2.51% | growth inhibition [2] 17.8% | viability increase [3] -5.7% | viability [4] 63.6% | viability [5] 64.7% | inhibition [6] 1.96% | RAM network inhibition [7] 6.26%

COCCSc1nc2c(c(=O)[nH]c(=O)n2C)n1Cc1cccc(C)c1
inactive: growth inhibition [1] 0.55% | growth inhibition [2] 0.3% | viability increase [3] -1.81% | viability [4] 90.2% | viability [5] 79.6% | inhibition [6] 1.57% | RAM network inhibition [7] 4.44%

CCc1ccc(NC(=O)CSc2nnc(Cn3c(=O)sc4ccccc43)n2C)cc1
inactive: growth inhibition [1] -4.66% | growth inhibition [2] -25.2% | viability increase [3] -1.98% | viability [4] 104% | viability [5] 97.6% | inhibition [6] 2.96% | RAM network inhibition [7] 8.29%

COc1cccc(-c2nc(CS(=O)CC(=O)O)c(C)o2)c1 (stereo not given)
inactive: growth inhibition [1] -1.73% | growth inhibition [2] 2.52% | viability increase [3] -0.27% | viability [4] 99.9% | viability [5] 99.5% | inhibition [6] 1.31% | RAM network inhibition [7] 4.89%

CCOc1ccc(C2C(C(=O)Nc3ccc(F)cc3)=C(C)Nc3nc(CCCO)nn32)cc1 (stereo not given)
inactive: growth inhibition [1] -12.5% | growth inhibition [2] 12.8% | viability increase [3] -0.6% | viability [4] 96.6% | viability [5] 91.5% | inhibition [6] 0.87% | RAM network inhibition [7] 1.21%

Cc1cc(C)n(C(=O)CCCC(=O)n2nc(C)cc2C)n1
inactive: growth inhibition [1] -10.5% | growth inhibition [2] -10.9% | viability increase [3] -1.19% | viability [4] 105% | viability [5] 97.4% | inhibition [6] 1.19% | RAM network inhibition [7] 2.92%

CCOCCn1c(CN(Cc2ccccc2)Cc2ccccc2)nc2c1c(=O)n(C)c(=O)n2C
inactive: growth inhibition [1] 0.79% | growth inhibition [2] 12.6% | viability increase [3] -2.62% | viability [4] 64.7% | viability [5] 57.6% | inhibition [6] 1.48% | RAM network inhibition [7] 5.44%

CCSc1nnc(NC(=O)CSc2nc3c(c(=O)n2CCOC)SC(C)C3)s1 (stereo not given)
inactive: growth inhibition [1] -5.35% | growth inhibition [2] -1.1% | viability increase [3] -2.95% | viability [4] 94.1% | viability [5] 94.4% | inhibition [6] 2.09% | RAM network inhibition [7] 7.38%

Cc1cc(NC(=O)C2CC(c3ccc(F)cc3)=NO2)no1 (stereo not given)
inactive: growth inhibition [1] -0.42% | growth inhibition [2] -0.655% | viability increase [3] -0.18% | viability [4] 101% | viability [5] 109% | inhibition [6] -0.08% | RAM network inhibition [7] 4.62%

— PubChem BioAssay
